A word on the ΔTm: it is the shift of the melting midpoint relative to a reference. By IC50 is commonly meant the concentration at which inhibition is half-maximal.

Activity calls are given as the source filed them. The rule behind the calls is not given here.

For one assay, the system named is microRNA 21. Briefly: Inhibition of miR-21 RNA (unknown origin) transfected in human HeLa cells at 0.1 to 1000 nM after 48 hrs by Bright-Glo luciferase reporter gene assay. In kind it is cell-based.
Settings: not given
(A reporter such as luciferase makes a cellular process visible.)
`CC[C@@]1(O)C(=O)OCc2c1cc1n(c2=O)Cc2cc3c(CN(C)C)c(O)ccc3nc2-1` [TOPOTECAN]: the inhibition result is “inactive”.

In the next assay the test system is A498. Briefly: Induction of apoptosis in human A498 cells assessed as increase in caspase-3/7 activity at 1 uM after 24 hrs by Caspase-Glo 3/7 assay relative to control. The class given is functional.
Settings: not given
Consider `CC[C@@]1(O)C(=O)OCc2c1cc1n(c2=O)Cc2cc3c(CN(C)C)c(O)ccc3nc2-1` [TOPOTECAN], for which the “fold change (FC)” value was found to be 3.

Tested on in another assay: not listed separately
Briefly: Stabilization of pre-miR-21 RNA (unknown origin) assessed as increase in melting temperature at 10 uM by UV-spectrophotometric analysis.
Settings: not given
Summed up: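 Melting-curve analysis of precursor miR-21 RNA run with test compound, with DMSO as the reference condition and tobramycin (10 μM) as a positive control for RNA binding and stabilisation. Read-out is the shift in melting temperature of pre-miR-21 relative to the DMSO sample.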
For the compound `NC[C@H]1O[C@H](O[C@H]2[C@H](O)[C@@H](O[C@H]3O[C@H](CO)[C@@H](O)[C@H](N)[C@H]3O)[C@H](N)C[C@@H]2N)[C@H](N)C[C@@H]1O`, the shift in melting temperature (ΔTm) turned out to be 19 °C.

The next assay concerns A498. Briefly: Inhibition of colony formation of human A498 cells after 2 weeks by crystal violet staining-based microscopic analysis. In kind it is functional, cell-based. Conditions: A498, 336 h. The procedure, abridged: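 A498 cells, 10,000 per well, seeded in 0.45% low-melt agarose in DMEM over a 0.7% agarose base layer, containing increasing compound concentrations or DMSO (0.1% final), in triplicate. For combinations, the inhibitor was held at 10 μM. After 2 weeks, colonies were stained with 0.1% crystal violet and imaged by z-stack microscopy. Colony counts were normalized to DMSO; IC50 from sigmoidal fit.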
For `CC[C@@]1(O)C(=O)OCc2c1cc1n(c2=O)Cc2cc3c(CN(C)C)c(O)ccc3nc2-1` [TOPOTECAN], the IC50 is 2000 nM.

Another assay relates to microRNA 21. Kind of assay: Inhibition of miR-21 RNA in human HeLa cells harboring miR-21 binding sequence in 3'-UTR of firefly luciferase gene assessed as increase in luciferase expression incubated for 48 hrs by Bright-Glo luciferase reporter gene assay relative to control. In kind it is cell-based.
Settings: not given
The procedure, abridged:
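HeLa-miR21-Luc stable line (miR-21 site in the firefly luciferase 3′-UTR), 1000 cells per well. Compound or DMSO (0.1% final) added after overnight attachment, in triplicate, for 48 h. Bright-Glo luminescence was normalized to XTT viability (450 nm) and expressed as fold change relative to DMSO. At least three independent experiments.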
As for `Nc1c(-c2nc(-c3cccs3)no2)nnn1-c1cccc(OC(F)(F)F)c1`, the fold change (FC) was 1.4. Same read-out and setting: under `c1ccc(-n2cc(-c3nc(-c4cccs4)no3)nn2)cc1` stands 1.41; under `CC(=O)c1cccc(-n2nnc(-c3nc(-c4cccs4)no3)c2N)c1`, 2.46; under `CC(C)c1cccc(-n2nnc(-c3nnc(-c4cccs4)o3)c2N)c1`, 1.72.

In the case of `CCc1cccc(-n2nnc(-c3nc(-c4cccs4)no3)c2N)c1`, the fold change (FC) stood at 1.63. The same measure, in the same setting: under `COc1ccccc1-n1nnc(-c2nc(-c3cccs3)no2)c1N` stands 2.02; under `C/C(=N\O)c1cccc(-n2nnc(-c3nc(-c4ccc(O)cc4)no3)c2N)c1`, 1.98; under `Nc1c(-c2nc(-c3cccs3)no2)nnn1-c1cccc(C(F)(F)F)c1`, 1.08. Still for that read-out and setting: under `COc1cccc(-n2nnc(-c3nnc(-c4cccs4)o3)c2N)c1` stands 2.68; under `C/C(=N\O)c1cccc(-n2nnc(-c3nc(-c4cccs4)no3)c2N)c1`, 4.54; under `C/C(=N\O)c1cccc(-n2nnc(-c3nc(-c4ccc(OC(C)C)cc4)no3)c2N)c1`, 1.19. Same read-out and setting: under `Cc1cccc(-n2nnc(-c3nc(-c4cccs4)no3)c2N)c1C` stands 1.89; under `COc1cc(OC)cc(-n2nnc(-c3nc(-c4cccs4)no3)c2N)c1`, 2.3. In the case of `C=CCOc1ccc(-c2noc(-c3nnn(-c4cccc(/C(C)=N/O)c4)c3N)n2)cc1`, the fold change (FC) was 2.96. `COc1ccc(-c2noc(-c3nnn(-c4cccc(/C(C)=N/O)c4)c3N)n2)cc1`: the fold change (FC) was 1.51.

`Nc1c(-c2nc(-c3cccs3)no2)nnn1-c1cccc(F)c1`: the fold change (FC) is 1.93.

As to `Nc1c(-c2nc(-c3cccs3)no2)nnn1-c1ccccc1`, the fold change (FC) amounted to 1.01.

Take `CN(C)c1cccc(-n2nnc(-c3nc(-c4cccs4)no3)c2N)c1`: the fold change (FC) was determined as 2.56. Same read-out and setting: under `COc1cccc(-n2nnc(-c3nc(-c4ccco4)no3)c2N)c1` stands 2.19; under `Nc1c(-c2nc(-c3cccs3)no2)nnn1-c1ccc2ccccc2c1`, 1.39. The same measure, in the same setting: under `C#CCOc1cccc(-n2nnc(-c3nc(-c4cccs4)no3)c2N)c1` stands 1.61. Consider `Nc1c(-c2nc(-c3cccs3)no2)nnn1-c1cccc(C(=O)c2ccccc2)c1`, for which the fold change (FC) is 1.82. In the case of `Fc1cccc(-n2cc(-c3nc(-c4cccs4)no3)nn2)c1`, the fold change (FC) amounted to 1.7. Take `COc1cccc(-n2cc(-c3nc(-c4cccs4)no3)nn2)c1`: the fold change (FC) was 2.2. On the same count and under the same terms, under `C#CCOc1ccc(-n2nnc(-c3nc(-c4cccs4)no3)c2N)cc1` stands 1.47; under `COc1cccc(-n2nnc(-c3nc(-c4ccccc4)no3)c2N)c1`, 2.19; under `Nc1c(-c2nc(-c3cccs3)no2)nnn1-c1cccc(-c2ccccc2)c1`, 1.06. As to `COc1cccc(-n2nnc(-c3nc(-c4cccs4)no3)c2N)c1`, the fold change (FC) was found to be 2.84. The same measure, in the same setting: under `Nc1c(-c2nc(-c3cccs3)no2)nnn1-c1ccc(CO)cc1` stands 2.14; under `CCOc1ccc(-c2noc(-c3nnn(-c4cccc(/C(C)=N/O)c4)c3N)n2)cc1`, 3.14; under `COc1cccc(-n2nnc(-c3nc(-c4ccccn4)no3)c2N)c1`, 2.23. Still for that read-out and setting: under `Nc1c(-c2nc(-c3cccs3)no2)nnn1-c1cccc(CO)c1` stands 1.67; under `CC(C)c1cccc(-n2nnc(-c3nc(-c4cccs4)no3)c2N)c1`, 1.82. `Nc1c(-c2nc(-c3cccs3)no2)nnn1-c1cccc(O)c1`: the fold change (FC) worked out at 2.19. Same read-out and setting: in the case of `Nc1c(-c2nc(-c3cccs3)no2)nnn1-c1ccccc1CO` it was 2.23; in that of `Nc1c(-c2nnc(-c3cccs3)o2)nnn1-c1cccc(F)c1`, 1.6.

(Values after ChEMBL document CHEMBL4251758, “Small Molecule Inhibition of MicroRNA miR-21 Rescues Chemosensitivity of Renal-Cell Carcinoma to Topotecan” (J Med Chem, 2018).)
